# Assays:
# Type in all cases: functional
# NCI-H226 = assay: Cytotoxicity against human NCI-H226 cells after 48 hrs by sulforhodamine B assay; settings: NCI-H226, 48 h
# In short: (§1)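 NCI 60-panel screen. Cells were grown in RPMI 1640 with 5% FBS and L-glutamine and plated at 5000–40,000 cells/well according to doubling time. They were preincubated 24 h at 37 °C, 5% CO2, then exposed 48 h to five 10-fold dilutions. Adherent cells were fixed with cold TCA, final 10%; suspension cells were fixed after settling. Cells were stained with 0.4% SRB and read at 515 nm. Tz/C/Ti growth curves gave GI50, TGI and LC50.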
# A498 = assay: Cytotoxicity against human A498 cells after 48 hrs by sulforhodamine B assay; settings: A498, 48 h; in short: as §1
# COLO 205 = assay: Growth inhibition of human COLO205 cells at 10 uM after 48 hrs by sulforhodamine B assay; settings: COLO 205, 48 h, read-out: GI
# In short: (§2)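 NCI one-dose primary screen at 10 (printed mM) across the 60-line panel. Cells in RPMI 1640 with 5% FBS and 2 mM L-glutamine, plated at 5000–40,000 cells/well and incubated 24 h before dosing. Exposure 48 h at 37 °C, 5% CO2. Adherent cells were fixed with cold TCA, suspension cells fixed after settling. SRB stain, absorbance 515 nm. Reported as percent growth of treated cells relative to control.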
# MDA-MB-231 = assay: Cytotoxicity against human MDA-MB-231 cells after 48 hrs by sulforhodamine B assay; settings: MDA-MB-231, 48 h; in short: as §1
# EKVX = assay: Growth inhibition of human EKVX cells at 10 uM after 48 hrs by sulforhodamine B assay; settings: read-out: GI; in short: as §2
# LOX IMVI = assay: Growth inhibition of human LOXIMVI cells at 10 uM after 48 hrs by sulforhodamine B assay; settings: read-out: GI; in short: as §2
# MOLT-4 = assay: Cytotoxicity against human MOLT4 cells after 48 hrs by sulforhodamine B assay; settings: MOLT-4, 48 h; in short: as §1
# IGROV-1 = assay: Growth inhibition of human IGROV1 cells at 10 uM after 48 hrs by sulforhodamine B assay; settings: IGROV-1, 48 h, read-out: GI; in short: as §2
# [1] = read-out: LC50 (the source's name)
smiles,measurement,setting,value
O=C(CCc1nnc(-c2ccc(Cl)cc2Cl)o1)c1nc2ccccc2[nH]1,GI50,NCI-H226,6.66 µM
same,TGI,NCI-H226,31.2 µM
same,CC50,NCI-H226; [1],100 µM
same,GI50,A498,1.53 µM
same,TGI,A498,10.1 µM
same,CC50,A498; [1],100 µM
same,inhibition of growth at 10 µM,COLO 205,37.4%
same,GI50,MDA-MB-231,2.68 µM
same,TGI,MDA-MB-231,42.6 µM
same,CC50,MDA-MB-231; [1],100 µM
same,inhibition of growth at 10 µM,EKVX,39%
same,inhibition of growth at 10 µM,LOX IMVI,44.9%
same,GI50,MOLT-4,4.07 µM
same,TGI,MOLT-4,25.8 µM
same,CC50,MOLT-4; [1],100 µM
same,inhibition of growth at 10 µM,IGROV-1,42.4%

# — ChEMBL document CHEMBL2040797, “Synthesis of benzimidazoles bearing oxadiazole nucleus as anticancer agents” (2012)
